Measurements published in ChEMBL document CHEMBL2417504, “A fundamental relationship between hydrophobic properties and biological activity for the duocarmycin class of DNA-alkylating antitumor drugs: hydrophobic-binding-driven bonding” (J Med Chem, 2013).
Values after ≈ are worked out from the molar mass of the structure shown.

Key:
[1] = tested on: L1210; assay: Cytotoxicity against mouse L1210 cells after 72 hrs by phosphatase assay; format: functional, cell-based; conditions: L1210, 72 h
Outline: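 L1210 mouse lymphocytic leukemia cells seeded at 30,000 cells/mL in DMEM + 10% FBS, 100 μL/well, 24 h at 37 °C, 5% CO2; DMSO serial 10-fold dilutions added, six concentrations over 0–100 nM or 0–1000 nM, duplicate, 72 h.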

[2] = Displacement of ethidium bromide from hairpin 5'AAAAA duplex DNA sequence (unknown origin) at 2 equivalent compound dose after 5 mins by FID assay
[3] = Displacement of ethidium bromide from hairpin 5'AAAAA duplex DNA sequence (unknown origin) at 10 equivalent compound dose after 5 mins by FID assay
[4] = Induction of w794 DNA alkylation (unknown origin) after 2 hrs by densitometric analysis relative to duocarmycin SA
Outline: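 Loss of full-length labeled DNA quantified by densitometry of remaining non-alkylated DNA. Relative alkylation efficiency corrected for the 10-fold differences in compound concentrations used.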

[5] = Solubility of the compound in water after 40 hrs; format: physicochemical; conditions: for solubility at 40 h: water; for solubility: buffer, 40 h

Compound	IC50 [1] [pM]	inhibition [2] [%]	inhibition [3] [%]	fold change (FC) [4]	solubility at 40 h [5] [µg/mL]	solubility [5] [µg/mL]
COCCOCCOCCOc1c(OC)cc2cc(C(=O)N3C[C@@H](CCl)c4c3cc(O)c3[nH]c(C(=O)OC)cc43)[nH]c2c1OC	70	–	–	–	–	–
COC(=O)c1cc2c3c(cc(O)c2[nH]1)N(C(=O)c1cc2cc(OC)c(OC)c(OC)c2[nH]1)C[C@H]3CCl	8	53	97	1	460 (≈ 895 µM)	–
COCCOCCOCCOCCOc1c(OC)cc2cc(C(=O)N3C[C@@H](CCl)c4c3cc(O)c3[nH]c(C(=O)OC)cc43)[nH]c2c1OC	110	–	–	–	–	–
COCCOc1c(OC)cc2cc(C(=O)N3C[C@@H](CCl)c4c3cc(O)c3[nH]c(C(=O)OC)cc43)[nH]c2c1OC	18	–	–	–	–	–
COCCOCCOCCOCCOCCOc1cc2cc(C(=O)N3C[C@@H](CCl)c4c3cc(O)c3[nH]c(C(=O)OC)cc43)[nH]c2c(OCCOCCOCCOCCOCCOC)c1OCCOCCOCCOCCOCCOC	370000	–	–	0.0002	–	> 12000
COCCOc1cc2cc(C(=O)N3C[C@@H](CCl)c4c3cc(O)c3[nH]c(C(=O)OC)cc43)[nH]c2c(OCCOC)c1OCCOC	37	10	50	0.9	740 (≈ 1150 µM)	–
COCCOCCOc1c(OC)cc2cc(C(=O)N3C[C@@H](CCl)c4c3cc(O)c3[nH]c(C(=O)OC)cc43)[nH]c2c1OC	35	–	–	–	–	–
COCCOCCOc1cc2cc(C(=O)N3C[C@@H](CCl)c4c3cc(O)c3[nH]c(C(=O)OC)cc43)[nH]c2c(OCCOCCOC)c1OCCOCCOC	260	0	27	0.08	2000 (≈ 2570 µM)	–
COCCOCCOCCOCCOCCOc1c(OC)cc2cc(C(=O)N3C[C@@H](CCl)c4c3cc(O)c3[nH]c(C(=O)OC)cc43)[nH]c2c1OC	250	–	–	–	–	–
COCCOCCOCCOc1cc2cc(C(=O)N3C[C@@H](CCl)c4c3cc(O)c3[nH]c(C(=O)OC)cc43)[nH]c2c(OCCOCCOCCOC)c1OCCOCCOCCOC	3500	–	–	0.009	–	80000 (≈ 87900 µM)
COCCOCCOCCOCCOc1cc2cc(C(=O)N3C[C@@H](CCl)c4c3cc(O)c3[nH]c(C(=O)OC)cc43)[nH]c2c(OCCOCCOCCOCCOC)c1OCCOCCOCCOCCOC	35000	–	–	0.001	–	> 19000
